TRPC4 act – activators of mouse TRPC4 channel; 310,000 tested, 0.49% active; AID 2237; B-score at 10 µM; HEK293 TRPC4beta/mu-opioid, Fluo4 calcium fluorescence; hits give high values; Q9QUQ5;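 active = B-score above 5 SD of library B-scores, and initial fluorescence ratio not above library mean plus 5 SD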;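 note: positive B-score marks a calcium rise read as TRPC4 activation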
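Assay system – TRPC4beta and mu-opioid receptor HEK293 stable cells · Measured by – Fluo4 fluorescence, kinetic · Schedule – dye loading 45 min room temperature, 110 s kinetic read · Read-out – B-scored integrated calcium fluorescence ratio · Controls – buffer and maximal DAMGO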
TRPC6 act – activators of mouse TRPC6 channel. Q61143. HEK293-TRPC6 membrane potential dye fluorescence; hits give high values. B-score at 10 µM. 310,000 tested, 0.13% active;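 active = B-score of the integrated fluorescence ratio above library mean plus 3 SD, and starting fluorescence ratio within library mean plus 5 SD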;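 note: higher score means more depolarization so channel activation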
TRPC4 PAM – TRPC4 (mouse) allosteric potentiation; 310,000 tested, 0.42% active; Q9QUQ5; B-score at 10 µM; HEK293 TRPC4beta/mu-opioid, DAMGO EC20, Fluo-4 Ca2+ flux; hits give high values;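 active = B-score of calcium response area above 5 SD of library B-scores, with initial fluorescence ratio within 5 SD of library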;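 note: B-score of integrated fluorescence ratio over time as area under calcium response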
TRPC4 inh – TRPC4 (mouse) channel inhibition; HEK293 TRPC4beta/mu-opioid, DAMGO-evoked Fluo4 calcium flux; hits give low values; B-score at 10 µM; 300,000 tested, 0.39% active; AID 2247;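 active = B-score over 3 SD under the library average, no early fluorescence shift, positive overall ratio signal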
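test system = HEK293 cells with stable TRPC4beta plus mu-opioid receptor expression | detection = Fluo4 Ca2+ flux fluorescence | read-out = integrated fluorescence ratio relative to baseline, converted to per-well B score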
TRPC6 inhibitor – inhibitors of mouse TRPC6 channel; Q61143; 310,000 tested, 1.1% active; HEK293-TRPC6, membrane potential dye, ACh-evoked depolarization; hits give low values; AID 2553; B-score at 10 µM;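 active = B-score under library mean minus 3 SD, initial fluorescence not abnormally high, positive integrated signal ratio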;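 note: B-score derived from integrated fluorescence ratio over the kinetic read; more negative B-score means stronger inhibition of depolarization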
The depositor's hits bear a star; i = inactive; . = no result shown. Hits are enriched below; roughly 2.3% of the tested compounds scored in any of these assays.

SMILES | TRPC4 act | TRPC6 act | TRPC4 PAM | TRPC4 inh | TRPC6 inhibitor
CCOC(=O)C1(CCOC)CCN(C(C)CCc2ccc(OC)cc2)CC1 (stereo not drawn) | i | i | i | -7* | i
O=C1Cc2cc(NS(=O)(=O)c3cc(F)ccc3F)cc3c2N1CCC3 | i | i | i | i | i
CCN(CC)C(=O)NC1CC2CCCC(C1)N2Cc1ccccc1 (stereo not drawn) | i | i | i | i | i
COc1ccc(S(=O)(=O)N2CCOCC2)cc1Br | i | i | i | i | i
Cc1cc(C=O)c(C)n1-c1ccc(NC2CCCC2)c([N+](=O)[O-])c1 | i | i | 13* | i | i
CC1(C)CC(=O)c2sc(NC(=O)C3CC3)nc2C1 | i | i | i | i | i
Cc1ccc(OCCOC(=O)c2sc(=S)n(C)c2C)cc1 | i | i | i | i | i
CCOC(=O)c1sc(-c2ccc(Cl)cc2)nc1O | i | i | i | i | i
CCn1c(=O)cc(OCC(=O)N2CCN(c3cccc(C(F)(F)F)c3)CC2)c2ccccc21 | i | i | 11* | i | i
Cc1ncc(CN2CCC(CO)(CCc3ccccc3)CC2)s1 | 73* | i | i | i | i
CCC1COC(c2cccn2Cc2ccccc2Cl)=N1 (stereo not drawn) | i | i | i | i | i
COc1ccc(/C(C)=N/NC(=S)Nc2cc(C)ccc2C)cc1 | i | i | i | . | i
Cc1cc(C)nc(/N=C(\N)Nc2cccc(OCc3ccccc3)c2)n1 | i | i | i | i | -5.4*
COc1ccc(-c2nc3ccccc3c(=O)n2NC(=O)c2cccnc2Cl)cc1OC | i | i | i | i | i
O=c1c2sccc2n(Cc2cc(=O)n3ccccc3n2)c(=O)n1-c1ccccc1 | i | i | i | i | i
O=C1C=C(N2CCOCC2)c2ccccc2C1=O | i | i | i | i | i
CN1CCc2c(C#N)c(N3CCCCC3)nc(NCc3ccccc3)c2C1 | i | i | 13* | i | i
CCCN(CCC)CCCNC(=O)c1cc2c(=O)[nH]c3ccccc3c2s1 | 80* | i | i | i | i
CN1CCCC(OC(=O)c2cc(Br)ccc2Cl)C1 (stereo not drawn) | 126* | i | 10* | i | i
CCCCN(CC)CCCNC(=O)Cn1nc(Cc2cccnc2)c2ccccc2c1=O | 134* | i | i | i | i
COc1ccc(NC(=O)c2c(N)no[n+]2[O-])cc1 | i | i | i | i | i
Cc1cc(OCCN2CCCC2)ccc1[N+](=O)[O-] | i | i | 30* | i | i
Cc1nn(C2CCS(=O)(=O)C2)c(Cl)c1/C=C/C(=O)OCC(=O)c1cc(C)n(-c2ccc(F)cc2)c1C (stereo not drawn) | i | i | i | i | i
CCOc1cc(/C=N/N=C/c2ccc(O)c(OCC)c2)ccc1O | i | i | i | i | i
CCCOP(=O)(c1ccc(N(C)C)cc1)C(O)c1c(Cl)cccc1Cl (stereo not drawn) | i | i | i | i | i
SMILES | TRPC4 act | TRPC6 act | TRPC4 PAM | TRPC4 inh | TRPC6 inhibitor
CC(C)=CCCC(C)CN1CCC(n2nccc2NC(=O)C2CCCC2)CC1 (stereo not drawn) | i | i | i | -5* | i
CCN1CCN(C(c2cc3cccc(C)c3[nH]c2=O)c2nnnn2Cc2ccccc2)CC1 (stereo not drawn) | 76* | i | i | i | i
CN1CCN(Cc2cc(=O)oc3cc4c(cc23)CCC4)CC1 | i | i | i | i | i
NN=C1c2cc([N+](=O)[O-])ccc2-c2ccc([N+](=O)[O-])cc21 | i | i | 18* | i | i
O=C(CC1C(=O)NCCN1Cc1ccccc1C(F)(F)F)NCCc1ccccn1 (stereo not drawn) | 116* | i | i | i | i
C/C(=N\Nc1nc2ccccc2[nH]1)c1ccc(Cl)s1 | i | i | i | i | i
Cc1csc2ncnc(N3CCN(C(=S)Nc4ccc(C(F)(F)F)cc4)CC3)c12 | i | i | i | i | i
